Sampled rows, rich in hits. Any-hit rate of the full collection: about 4.4%.
GRIN3A LBD mod: binders of NR3A ligand-binding domain, primary screen, biophysical, differential scanning fluorimetry, uHTS. Glutamate receptor ionotropic, NMDA 3A (GRIN3A) ligand-binding domain. Tm shift relative to glycine control, % at 25 µM. AID 1259313, 2017. NR3A LBD differential scanning fluorimetry, Tm shift; 0% = protein alone, 100% = glycine-bound protein. 340,000 tested, 2.5% active;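 active = melting temperature shift of at least 10% of the positive control shift, at one fixed dose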
SENP1 inh: human SENP1 catalytic domain inhibitors, primary screen, biochemical, FRET, uHTS. inhibition, % at 10 µM. recombinant SENP1 catalytic domain, CyPet-SUMO1-YPet FRET cleavage. 360,000 tested, 0.21% active;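 active = inhibition at least 30% at 10 µM, raw YFP signal under a set limit, fluorescence ratio 0.5 to 1.5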;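 also: 0% = enzyme with DMSO and 100% = no enzyme wells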
Target sequence (Q9P0U3 419-644 limits assumed): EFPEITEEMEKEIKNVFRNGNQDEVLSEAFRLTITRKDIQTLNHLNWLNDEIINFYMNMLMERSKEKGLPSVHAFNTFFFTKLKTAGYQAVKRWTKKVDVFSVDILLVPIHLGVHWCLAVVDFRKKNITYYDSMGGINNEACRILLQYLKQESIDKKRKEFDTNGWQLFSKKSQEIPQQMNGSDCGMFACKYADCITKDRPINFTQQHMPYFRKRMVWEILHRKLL
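Material – human SENP1 catalytic domain · Input – SENP1 enzyme, 20 pM final · Compound dosing – single concentration of 10 µM compound, 0.5% DMSO final · Timing – enzyme reaction for 50 min at room temperature, dark · Measured by – FRET fluorescence in CFP and YFP emission channels · Control set – no-enzyme wells low, DMSO-plus-enzyme wells high control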
EBI2 antag: EBI2 receptor antagonists, beta-arrestin recruitment, primary screen, cell-based, luminescence, 7a,25-OHC stimulation, uHTS | G-protein coupled receptor 183 (Homo sapiens), P32249 | 360,000 tested, 0.81% active | inhibition, % at 5 µM | 7a,25-OHC stimulated; in the data active = inhibition above about 38%;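 also: enzyme fragment complementation signal reports receptor beta-arrestin coupling in cells; 0% = agonist plus DMSO wells and 100% = wells without agonist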
Target sequence (P32249 whole entry, looked up, the tested form may be a part): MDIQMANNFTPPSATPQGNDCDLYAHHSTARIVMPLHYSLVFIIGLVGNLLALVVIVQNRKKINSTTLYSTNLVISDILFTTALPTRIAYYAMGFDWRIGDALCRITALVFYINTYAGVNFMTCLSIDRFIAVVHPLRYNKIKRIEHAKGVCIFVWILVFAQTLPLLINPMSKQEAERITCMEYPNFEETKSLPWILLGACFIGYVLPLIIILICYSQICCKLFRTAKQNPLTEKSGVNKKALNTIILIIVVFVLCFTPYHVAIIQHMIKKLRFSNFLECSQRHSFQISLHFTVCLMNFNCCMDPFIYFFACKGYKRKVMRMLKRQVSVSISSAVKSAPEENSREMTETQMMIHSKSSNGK
MPTP block: mitochondrial permeability transition pore inhibitors, primary screen, biochemical, isolated mouse mitochondria, absorbance | Ca2+ swelling absorbance, 30 min | inhibition, % at 10 µM | 360,000 tested, 1.4% active;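 active = inhibition of 50% or more, scaled per plate between neutral and stimulator controls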;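 also: 0% = DMSO wells given calcium and 100% = 1 mM EGTA wells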
Rh123 counter: fluorescence retest of MPTP screen hits in isolated mitochondria, single concentration; inhibition, % at 10 µM; shares compounds with MPTP block; membrane potential, Rhodamine 123 fluorescence; 5,000 tested, 78% active; in the data active = inhibition above about 22%;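 also: 0% = DMSO vehicle and 100% = positive control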
MPTP abs DR: mitochondrial permeability transition pore inhibitors, dose response, biochemical, absorbance, uHTS hits | shares compounds with MPTP block | isolated mitochondria swelling | IC50, µM | 780 tested, 58% active; in the data active = IC50 below about 20 µM
MPTP cs DR: fluorescent counter-screen in isolated mitochondria, dose response, counter-screen for MPTP inhibitor project, biochemical, fluorescence, uHTS hits; shares compounds with MPTP block; isolated mitochondria counterscreen, fluorescence read-out; IC50, µM; 780 tested, 49% active; AID 651564, 2012; in the data active = IC50 below about 80 µM
* marks the source's active call; other numbers are inactive results; i = inactive; x = not tested or not shown.

SMILES	GRIN3A LBD mod	SENP1 inh	EBI2 antag	MPTP block	Rh123 counter	others
Cc1cccc(OCC(=O)Nc2cccc(O)c2)c1	-26	0	-3	2	x
c1ccc2c(c1)OCC(CNc1ncnc3sccc13)O2 (centres undefined)	-4	-32	0	99*	103*
N#C/C(=N\Nc1cccc(C(F)(F)F)c1)C(=O)c1ccsc1	16*	2	-14	84*	57*
O=C(NC(NC(=S)Nc1cccc(C(=O)O)c1)C(Cl)(Cl)Cl)OCc1ccccc1 (centres undefined)	-4	3	-16	0	x
CCNC(=O)COC(=O)c1ccc(-n2nc(C)cc2C)cc1	-2	0	1	-1	x
CN(C)C(CNc1ccc([N+](=O)[O-])cc1C#N)c1ccccc1 (centres undefined)	-2	1	-1	-1	x
O=C(CONS(=O)(=O)c1ccc(Cl)cc1)NCCNc1ncc(C(F)(F)F)cc1Cl	-19	1	6	70*	77*
CC(=O)NC(CC(=O)NNC(=O)c1cccs1)c1ccccc1 (centres undefined)	-2	-1	-5	1	x
COc1ccccc1CNCC(=O)Nc1ccccc1-n1cccc1	-2	-2	-6	-2	x
CC(C)(C)c1ccc(OCCCC(=O)NNC(=O)c2ccccc2O)cc1	x	-1	5	69*	82*
COc1cc(OC)c(OC)cc1CNC(=O)c1cccc(S(=O)(=O)N2CCc3ccccc3C2)c1	-1	1	-14	98*	104*
CN(C(=O)COC(=O)C1(C)CC1(Cl)Cl)c1c(N)n(Cc2ccccc2)c(=O)[nH]c1=O (centres undefined)	-2	1	5	-1	x
COc1cccc(-c2csc(N3CCN(C(=O)NC45CC6CC(CC(C6)C4)C5)CC3)n2)c1	-2	3	20	2	x
O=C(O)c1ccc(C2NCC(c3ccccc3Cl)c3c2[nH]c2ccccc32)cc1 (centres undefined)	-1	-8	8	-3	x
COC(=O)C1C(=O)c2c(C)noc2CC1(C)C (centres undefined)	0	0	-1	0	x
COc1ccc(-c2csc(NC(=O)c3ccccc3NS(=O)(=O)c3ccc(F)c(F)c3)n2)cc1	16*	0	-5	92*	1
Cc1ccc2nc3c(c(Nc4ccc5c(c4)OCCO5)c2c1)CCC3	-1	0	-8	54*	76*
COc1ccc(-c2nc(-c3cccc(C)c3)nc(N3CCN(C)CC3)c2C#N)cc1	-7	1	5	91*	1	MPTP abs DR=i;MPTP cs DR=>80
Cc1cc(N2CCC(C)CC2)nc(NCc2ccccc2)n1	0	0	2	91*	111*
C[C@H](CO)N1C[C@H](C)[C@@H](CN(C)S(=O)(=O)c2ccccc2)Oc2c(NC(=O)Nc3ccccc3)cccc2C1=O	1	0	-10	-1	x
CCCn1c(CN2CCN(c3cccc(Cl)c3)CC2)nc2c1c(=O)n(C)c(=O)n2C	-3	3	-1	78*	80*
O=c1oc2c(CN3CCN(CCO)CC3)c(O)ccc2cc1-c1ccccn1	2	-35	5	1	x
O=C(Nc1ccccc1)Nc1cc([N+](=O)[O-])ccc1F	20*	3	-2	63*	91*
S=C(NCCc1ccc(Cl)cc1)Nc1ccc(Cl)cc1Cl	18*	2	5	86*	86*
O=C1N[C@@H](Cc2cn(S(=O)(=O)c3ccccc3)c3ccccc23)C(=O)N[C@H]1Cc1ccccc1	0	1	5	0	x
SMILES	GRIN3A LBD mod	SENP1 inh	EBI2 antag	MPTP block	Rh123 counter	others
COc1ccc(NS(=O)(=O)c2ccc(-c3cnc(C4CC4)o3)cc2)cc1OC	0	3	5	92*	93*
O=C(CNc1ccccc1)N/N=C/c1c[nH]c2ccccc12	9	2	-11	1	x
Cc1ccc2nc(N(CCCN(C)C)C(=O)COc3ccc(Cl)cc3)sc2c1	0	3	-1	56*	-19	MPTP abs DR=4.2*;MPTP cs DR=78*
C/C(=N\NC(=O)c1cc2ccccc2cc1O)c1cc2ccccc2o1	5	29	-10	98*	57*
Cc1cc2c(cc1S(=O)(=O)N1CCCC1)n(C)c(=O)c(=O)n2C	0	1	-4	-3	x
Cc1cc(C(F)(F)F)nn1CC(=O)NNC(=S)Nc1ccc(Cl)cc1	-1	1	-2	1	x
NCCOc1ccc(C23CC4CC(CC(C4)C2)C3)cc1	-1	-1	-17	76*	-10
CCc1ccc(OCC(=O)NC(NC(=S)Nc2ccccc2C)C(Cl)(Cl)Cl)cc1 (centres undefined)	15*	-1	16	81*	87*
COc1ccccc1NC(=O)Nc1sccc1-c1nc2ccccc2s1	10	-105	3	14	x
COc1cccc(/C=N/Nc2snc(SC)c2C#N)c1O	30*	-25	-25	99*	86*
Cc1cc(N=Nc2ccccc2C(=O)O)c(C)c(C)c1O	-1	33*	9	56*	36*
O=C(c1ccccc1)N1CCN(c2ncnc3sc4c(c23)CCC4)CC1	0	-20	7	53*	45*
Cn1cc(CNCc2cn(C)nc2-c2ccc(C3CCCCC3)cc2)cn1	-1	-1	5	92*	-6	MPTP abs DR=8.8*;MPTP cs DR=71*
COCCOc1cc(Nc2nnc(C(F)(F)F)s2)c(Cl)cc1Cl	-25	3	5	80*	90*
CC(C)(C)c1ccc(C(=O)CC(Sc2ccc(Cl)cc2)C(=O)O)cc1 (centres undefined)	2	2	26	-2	x
O=C(CS(=O)(=O)c1c[nH]c2ccccc12)N1CCc2ccccc21	1	0	0	0	x
O=C(NCc1ccc(Cl)cc1Cl)Nc1ccccc1	-6	2	4	80*	94*
COc1cccc(/C=C2\C(=O)N(c3cccc(C)c3)C(=O)c3ccccc32)c1	3	-23	17	-2	x
O=c1cc(CO)oc2ccccc12	-4	2	-2	-2	x
CS(=O)(=O)c1cc(C(=O)O)cc(NCc2ccccc2)c1Oc1ccccc1	x	0	-10	1	x
